RGS4 block: human RGS4 inhibition; HEK293 M3R/RGS4 inducible, Fluo-4 calcium flux; stronger effect = higher value; triggered by carbachol at its EC20; P49798; 310,000 compounds, 0.45% hits; AID 463165; B-score at 10 µM;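 active = B-score, a plate-corrected calcium signal, over three deviations above library mean, with baseline fluorescence within five deviations of library mean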;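 note: RGS4 expression induced by doxycycline in cells with stable M3 receptor; B-score is computed from the integrated fluorescence ratio over baseline after carbachol; higher B-score means a larger calcium signal and so more RGS4 inhibition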
Target sequence (P49798 whole entry, looked up): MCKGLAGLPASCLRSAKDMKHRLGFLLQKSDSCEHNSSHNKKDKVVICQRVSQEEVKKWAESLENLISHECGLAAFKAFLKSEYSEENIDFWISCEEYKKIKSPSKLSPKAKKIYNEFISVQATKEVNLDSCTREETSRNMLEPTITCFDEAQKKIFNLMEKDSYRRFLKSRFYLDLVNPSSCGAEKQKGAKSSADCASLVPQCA
MrgX1 agonist: human MrgX1 receptor agonism, primary screen. B-score at 10 µM. 310,000 compounds, 0.44% hits. MrgX1-HEK293 cells, Fluo-4 calcium fluorescence, agonist mode; stronger effect = higher value. Q96LB2;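 active = calcium response B-score plate-corrected fluorescence ratio at least 3 library SD, with starting fluorescence B-score inside 5 SD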
Target sequence (Q96LB2 whole entry, looked up): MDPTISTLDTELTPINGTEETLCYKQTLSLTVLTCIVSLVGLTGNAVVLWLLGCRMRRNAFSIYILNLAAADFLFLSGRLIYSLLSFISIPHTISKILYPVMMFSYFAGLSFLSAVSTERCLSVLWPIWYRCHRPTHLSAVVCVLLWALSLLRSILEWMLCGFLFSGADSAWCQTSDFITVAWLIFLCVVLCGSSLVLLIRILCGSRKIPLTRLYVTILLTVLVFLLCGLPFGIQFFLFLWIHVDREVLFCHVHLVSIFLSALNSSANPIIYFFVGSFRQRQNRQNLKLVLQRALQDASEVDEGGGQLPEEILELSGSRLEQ
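Material – MrgX1-expressing HEK293 cells · Input – 15,000 cells seeded per well · Dosing – compound as first of three additions · Times – overnight seeding, then 1 h dark dye loading · Measured by – kinetic Fluo-4 NW fluorescence of intracellular calcium · Read-out – B-scored fluorescence response ratio · Benchmarks – positive and negative control wells on each plate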
MrgX1 antagonist: blocks BAM8-22 activation of human MrgX1 receptor; Q96LB2; MRGX1-HEK293 calcium flux, Fluo-4, BAM8-22 antagonism; stronger effect = lower value; 310,000 compounds, 1.3% hits; B-score at 10 µM;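 active = calcium-response B-score plate-corrected more than 3 library SD below zero, starting fluorescence within 5 deviations, no agonist response on first addition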;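 note: peak minus trough fluorescence over baseline after final BAM8-22 challenge near maximal dose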
MrgX1 PAM: human MrgX1 positive allosteric modulation, primary screen; 310,000 compounds, 0.63% hits; Q96LB2; MrgX1-HEK293, Fluo-4 calcium flux, FDSS; stronger effect = higher value; B-score at 10 µM;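 active = plate-corrected calcium response at least 3 library SD above typical, normal starting fluorescence, not activating the receptor alone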;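 note: compound read alongside a low EC10 to EC30 dose of BAM8-22 agonist; peak minus trough fluorescence over baseline measured at the second addition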
RGS4 act: RGS4 potentiation or activation; 310,000 compounds, 0.92% hits; AID 463111; HEK293 M3R/inducible RGS4, carbachol calcium flux Fluo4; stronger effect = lower value; B-score at 10 µM;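 active = B-score of the integrated calcium signal more than 4 SD below the library mean, with starting fluorescence not abnormally high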;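 note: negative B-score means reduced calcium response which marks RGS4 activation or potentiation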
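Assay system: Inducible-RGS4 HEK293 cells carrying M3 receptor | Schedule: Compound preincubation 20 min at room temperature before agonist | Signal: Kinetic calcium fluorescence imaging with Fluo4-AM dye, 2 µM | Read-out basis: B score from integrated fluorescence ratio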
RGS4 block valid: validation of RGS4 inhibitors | shares compounds with RGS4 block | HEK293 M3R/RGS4, carbachol calcium Fluo-4 fluorescence; carbachol added at its EC20; 0 = buffer wells, 100 = carbachol control | calcium response, % at 10 µM | 1,700 compounds, 65% hits | AID 492999;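 active = duplicate-averaged calcium response above the buffer-only control mean plus 5 SD of those controls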;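 note: integrated fluorescence ratio F max minus min over baseline F0; higher response in RGS4-induced cells means RGS4 inhibition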
M3R Ca ctr: non-induced cell nonspecific activity of RGS4 inhibitors; 1,900 compounds, 20% hits; shares compounds with RGS4 block; activity (percent), % at 10 µM; AID 493000; HEK293 M3R non-induced, carbachol calcium Fluo-4; submaximal (EC20) carbachol stimulus; buffer wells 0%, carbachol control wells 100%; call rule not given here;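 note: RGS4 induction absent so cells express M3R without RGS4; higher means more calcium signal and flags a non-specific hit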
M3R basal Ca ctr: second counter-screen for RGS4 inhibitors: non-induced cells without carbachol; HEK293 M3R/RGS4 non-induced, Fluo-4 calcium, no carbachol; normalised: buffer wells 0%, carbachol wells 100%; 1,900 compounds, 22% hits; shares compounds with RGS4 block; calcium response (agonist-mode artifact), % at 10 µM; AID 493001;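 active = duplicate-averaged calcium rise in uninduced cells above buffer wells' mean plus 5 SD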
Of the large screens only hits and unclear results are named; the others gave an inactive call (follow-up assays come after a bar, where shown). Hits are enriched below; roughly 3.5% of the tested compounds scored in any of these assays.

Cc1ccc(-c2cc(-c3ccccc3)nc(N)c2C#N)o1	none | RGS4 block valid inactive | M3R Ca ctr inactive | M3R basal Ca ctr inactive
CCOC(=O)C1=C(C)NC2=C(C(=O)CCC2)C1c1ccc(N(C)C)cc1 (stereo unspecified)	none
CSc1nc(-c2ccc(Cl)cc2)nn1C(=O)c1ccco1	RGS4 block 5.6 | RGS4 block valid inactive | M3R Ca ctr inactive | M3R basal Ca ctr inactive
Cc1nc(Nc2ccc(Cl)cc2Cl)sc1C(=O)Nc1ccccc1	none
COc1ccccc1NC(=O)CC1S/C(=N/N=C2\CCCc3ccccc32)NC1=O (stereo unspecified)	RGS4 block 6.1 | RGS4 block valid 60% | M3R Ca ctr 62% | M3R basal Ca ctr inactive
Cc1cc2nc(=O)c(/C=C3\C=Nc4ccccc43)c(N)n2o1	none
Cc1cc(C)n(-c2ccc(S(=O)(=O)N3CCCC3)cc2[N+](=O)[O-])n1	none
CCC(=O)Nc1cccc(NC(=O)c2ccc3c(c2)OCCO3)c1	none | RGS4 block valid inactive | M3R Ca ctr inactive | M3R basal Ca ctr inactive
COc1ccc(N2CCN(C(=O)C3CCC(Cn4c(=S)[nH]c5ccccc5c4=O)CC3)CC2)cc1 (stereo unspecified)	none | M3R Ca ctr inactive | M3R basal Ca ctr inactive
CN(Cc1ccon1)Cc1cn(C)nc1-c1cccc(Cl)c1	none
COc1ccccc1NC(=O)CCNS(=O)(=O)c1ccc2c(c1)CCN2C(C)=O	none
O=C(NC(C(=O)N/N=C/c1ccccc1)c1n[nH]c(=O)c2ccccc12)c1ccccc1 (stereo unspecified)	none | RGS4 block valid inactive | M3R Ca ctr inactive | M3R basal Ca ctr 10%
CCOc1cc(CNc2ccc(N3CCCC3)cc2)cc(Cl)c1OC	RGS4 block 5.1 | RGS4 block valid 14% | M3R Ca ctr inactive | M3R basal Ca ctr inactive
O=[N+]([O-])c1cc(C(F)(F)F)ccc1NCCc1c[nH]c2ccc(O)cc12	RGS4 block 13 | RGS4 block valid 20% | M3R Ca ctr inactive | M3R basal Ca ctr inactive
COc1ccc2c(c1OC)C(=O)OC2Nc1nc(-c2ccc([N+](=O)[O-])cc2)cs1 (stereo unspecified)	none | RGS4 block valid inactive | M3R Ca ctr inactive | M3R basal Ca ctr inactive
CCOc1ccc(N2C(=O)CC(NCC#N)C2=O)cc1 (stereo unspecified)	none
Cc1c(C(=O)N2CCCCC2)c(S(=O)(=O)N2CCc3ccccc32)c(C)n1C	none
O=C(O)CN1C(=O)/C(=C\C(Br)=C\c2ccccc2)SC1=S	RGS4 block 12 | RGS4 block valid 54% | M3R Ca ctr inactive | M3R basal Ca ctr inactive
CC1C/C(=C/c2ccccn2)C(=O)/C(=C/c2ccccn2)C1 (stereo unspecified)	RGS4 block 10 | RGS4 block valid 36% | M3R Ca ctr inactive | M3R basal Ca ctr 13%
CCOc1ccc(-c2c(C(=O)N/N=C/c3ccc(OC(C)C)cc3)nnn2-c2nonc2N)cc1	none | M3R Ca ctr inactive | M3R basal Ca ctr inactive
Cc1ccc(S(=O)(=O)N2CCCN(C(=O)c3cc4ccccc4[nH]3)CC2)cc1	none
O=C(CN1C(=O)S/C(=C/c2cc(Br)cs2)C1=O)N1CCOCC1	none
Nc1nc(F)nc2c1ncn2[C@@H]1O[C@H](CO)[C@@H](O)[C@H]1O	RGS4 block 11 | RGS4 block valid 52% | M3R Ca ctr 30% | M3R basal Ca ctr inactive
CCN(CC(=O)Nc1c(F)cccc1F)C(=O)c1ccc(COc2ccccc2)o1	none
CC(=N\Nc1ccc(Cl)cc1)/C(=N/O)C(=O)Nc1ccccc1	RGS4 block 5.7 | RGS4 block valid 14% | M3R Ca ctr inactive | M3R basal Ca ctr inactive
COc1ccc(C2=Nn3c(nnc3-c3ccccc3OC)SC2)cc1OC	RGS4 block 8.2 | RGS4 block valid 20% | M3R Ca ctr 34% | M3R basal Ca ctr inactive
CCN(Cc1ccccc1)C(=O)c1oc2ccc(C)cc2c1C	none

Assay outcomes: PubChem BioAssay, Johns Hopkins Ion Channel Center
